This is an account of results in article PMC3151333 (Cancer prevention research (Philadelphia, Pa.), 2011).

Data set [1] is described as follows: LC-MS/MS determination of protocatechuic acid. The conditions noted are these: for donors whose saliva contained detectable PCA: final (240 minute) time point, 0.2 ng/ml detection limit. The class given is in vivo, human.
Another data set has as its system β-glucosidase. The class given is biochemical, human. Particulars: 0.12% in PBS, 3 minute rinse.
For data set [2] the following is noted: cited from earlier work.
The format of data set [3] is in vivo, human. Particulars: for glucuronide of the parent anthocyanin in saliva (selected ion chromatograms): five minute Rinse III saliva samples; for saliva samples with cyanidin-3 sambubioside glucuronides detected: Rinse III.
The format of data set [4] is in vivo, human.
The conditions of data set [5]: 240 minute time point following 10% BRB gel application; cited from earlier work.
A further data set concerns rat liver microsomes. Put plainly: Incubation of cyanidin-3 sambubioside with rat liver microsomes. The class given is in vitro ADME. The conditions noted are these: similar retention time and tandem mass spectra as in saliva. (Liver microsomes are vesicles of endoplasmic reticulum, rich in cytochrome P450 enzymes.)
A short description of data set [6]: Detection of protocatechuic acid O-glucuronide. The class given is in vivo, human. The essentials: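 Donors rinsed vigorously with 15 ml augmented BRB rinse (10% final BRB) for 3 min. Saliva was collected at timed intervals, acidified with 5% final formic acid and stored at −80°C. Ion-trap LC-MS coupled to HPLC was tuned by infusing a synthetic PCAOG standard. The run used full scan, zoom scan and CID product-ion scan, and the 329.0>153.0 transition was monitored at 35% energy.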

The mark [7] stands for this setting: after ingestion of a 300 mg dose.

Where two headings read alike, the source gives them in different places.

On to `O=C(O)c1ccc(O)c(O)c1` [PCA, protocatechuic acid], for which the “retention in saliva after rinsing” value in data set [1] (BRB rinses) is given as “up to 4 hours”. The “donors whose saliva contained detectable PCA” value in data set [1] (Rinse I) was 2 of 10; in data set [1] (Rinse II), 2 of 10; in data set [1] (Rinse III), 6 of 10.
For `[H]/N=C(\N/C(=N/[H])NCCCCCCNC(=N)NC(=N)Nc1ccc(Cl)cc1)Nc1ccc(Cl)cc1` [chlorhexidine gluconate], in the data set on β-glucosidase, the “donors retaining appreciable functional β-glucosidase activity following rinsing” value is reported as 10 of 11. Also, the “decrease in β-glucosidase in saliva following rinsing (mean ± s.e.m)” value in the data set on β-glucosidase (saliva 15 minutes after rinsing, n=11, p<0.001) is 69.43% ±7.24. Moreover, in data set [2] (setting [7]), the “mean peak plasma levels” value was 0.206 µg/g and the “time of mean peak plasma levels” value was 30 min. In addition, in data set [2], the “absorption from the gastrointestinal tract” value is recorded as “poorly absorbed”; the “fraction retained in the oral cavity following rinsing” value is recorded as about 30%; the “persistence in human saliva after rinsing” value is reported as “at least 12 hours”; the “retention by local adsorption, then slowly released over time” value is “approximately 30%”.
With `OC[C@H]1O[C@@H](Oc2cc3c(O)cc(O)cc3[o+]c2-c2ccc(O)c(O)c2)[C@H](O)[C@@H](O)[C@@H]1O` [cyanidin 3-glucoside], in data set [3], the “glucuronide of the parent anthocyanin in saliva (selected ion chromatograms)” value is “did not reveal any novel peaks”. In addition, in data set [4] (in vivo), the “salivary BRB anthocyanin level, Rinse I relative to Rinse III” value is listed as “significantly higher” and the “salivary anthocyanin level, Rinse II relative to Rinse I” value is given as “significantly lower”.
On to `C[C@@H]1O[C@@H](OC[C@H]2O[C@@H](Oc3cc4c(O)cc(O)cc4[o+]c3-c3ccc(O)c(O)c3)[C@H](O)[C@@H](O)[C@@H]2O)[C@H](O)[C@H](O)[C@H]1O` [cyanidin 3-rutinoside], for which the “glucuronide of the parent anthocyanin in saliva (selected ion chromatograms)” value in data set [3] is on record as “did not reveal any novel peaks”. In data set [4] (in vivo), the “donors showing detectable rutinoside in saliva” value is 10 out of 10; the “rutinoside levels in saliva (mean ± S.D.)” value amounted to 2287.12 ± 489.55 µg/mL; the “salivary BRB anthocyanin level, Rinse I relative to Rinse III” value was “significantly higher”. Moreover, in data set [5], the “donors retaining any salivary anthocyanins, including rutinoside” value was 3 out of 5.
In the case of `OC[C@H]1O[C@@H](Oc2cc3c(O)cc(O)cc3[o+]c2-c2ccc(O)c(O)c2)[C@H](O[C@@H]2OC[C@@H](O)[C@H](O)[C@H]2O)[C@@H](O)[C@@H]1O.[Cl-]` [cyanidin 3-sambubioside], the “metabolite formation on incubation with rat liver microsomes” value in the data set with rat liver microsomes is “generated cyanidin-3 sambubioside glucuronides”. Further, the “salivary BRB anthocyanin level, Rinse I relative to Rinse III” value in data set [4] (in vivo) is “significantly higher”.
Take `Oc1cc(O)c2cc(O)c(-c3ccc(O)c(O)c3)[o+]c2c1` [cyanidin]: the “time by which salivary cyanidin levels were undetectable” value in data set [4] (all samples from all rinses) is at most 60 min. The “aglycone cyanidin in early saliva samples” value in data set [4] (up to 5 minute post rinse, all three rinse groups, all donors) is reported as “detectable levels”.
In the case of cyanidin-3 sambubioside glucuronides, the figures for the “saliva samples with cyanidin-3 sambubioside glucuronides detected” value in data set [3] (30 minute samples) and in data set [3] (five minute time point samples) were 3 of 6 and 6 of the 6, respectively. In addition, the “cyanidin 3-sambubioside glucuronides in saliva” value in data set [3] (after the 30 minute post rinse samples) is listed as “no cyanidin 3-sambubioside glucuronides were observed”.
As for “protocatechuic acid O-glucuronide [PCAOG]”, in data set [6] (30, 60, 120 and 240 min after Rinse III, either donor), the “PCAOG peaks in later time point saliva samples” value is “did not reveal any peaks”. The “donors with PCAOG peak detected in saliva” value in data set [6] (5 min saliva sample after Rinse III) is recorded as 1 of the 2.
